Reference: article PMC11986672 (RSC Medicinal Chemistry, 2025)
Values joined by “and” are separate entries in the source; they are usually repeats but may differ in a detail not shown here. Equal entries are not always repeated. Structures can show the parent of a compound that is named as a salt. Where two headings read alike, the source gives them in different places.

How the values were obtained:
[1] = tested on: human endometrial cancer (HEC1A) cells; experiment: MTT cytotoxicity assay, HEC1A; assay type: cell-based; details: for IC50: 48 h; for Selectivity ratio: IC50 MAD11 divided by IC50 HEC1A; for times more potent than BH10: HEC1A IC50 compared with BH10
Summary of the method: (§1)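 HEC1A (5000/well) and MAD11 (2500/well) cells were seeded and held overnight at 37 °C. Test compound was reconstituted in DMSO and serially diluted in medium to final 160, 80, 40, 20, 10, 5, 2.5 and 1.25 μM, in triplicate, with matched DMSO in all wells. After 48 h, MTT was added for 3 h, formazan solubilised (4 mM HCl, 0.1% NP-40, isopropanol) and absorbance read at 590/620 nm. IC50 was taken against vehicle controls; selectivity = MAD11 IC50 / HEC1A IC50.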

[2] = tested on: noncancerous human endometrial stromal (MAD11) cells; experiment: MTT cytotoxicity assay, MAD11; assay type: cell-based; details: MAD11, 48 h, read-out: MAD11 IC50
Summary of the method: as §1

[3] = Homo sapiens, HEC-1-A, read-out: HEC1A IC50, MTT cell viability, 48 h, n = 3 biological repeats
[4] = read-out: HEC1A IC50, MTT cell viability, n = 3 biological repeats

Row | SMILES | IC50 [1, 3] [µM] | IC50 [2] [µM] | Selectivity ratio [1] | times more potent than BH10 [1] [times] | IC50 ([1]; Homo sapiens, HEC-1-A, read-out: HEC1A IC50) [µM] | IC50 [1, 4] [µM]
1 | O=C1C=C(NCCN2CCOCC2)C(=O)c2ccccc21 [Compound 5, 2-((2-Morpholinoethyl)amino)naphthalene-1,4-dione] | > 40 | > 40 |  |  |  | 
2 | O=C1C=C(NCCCN2CCOCC2)C(=O)c2ccccc21 [Compound 6, 2-((3-Morpholinopropyl)amino)-[1,4]-naphthoquinone] | > 40 | > 40 |  |  |  | 
3 | O=C1C=C(NCCCN2CCCCC2)C(=O)c2ccccc21 [Compound 7, 2-((3-(Piperidin-1-yl)propyl)amino)-[1,4]-naphthoquinone] | 17.2 | > 40 | >2.32 |  |  | 
4 | O=C1C(Br)=C(NCCN2CCOCC2)C(=O)c2ccccc21 [Compound 8, 2-Bromo-3-((2-(4-morpholinyl)ethyl)amino)-[1,4]-naphthoquinone] | 9.55 | 20.5 | 2.15 |  |  | 
5 | O=C1C(Br)=C(NCCCN2CCOCC2)C(=O)c2ccccc21 [Compound 9, 2-Bromo-3-((3-morpholinopropyl)amino)-[1,4]-naphthoquinone] | 4.16 | 12.1 | 2.90 |  |  | 
6 | O=C1C(Br)=C(NCCCN2CCCCC2)C(=O)c2ccccc21 [Compound 10, 2-Bromo-3-((3-(piperidin-1-yl)propyl)amino)-[1,4]-naphthoquinone] | 1.24 | 3.27 | 2.64 |  |  | 
7 | CC1=C(NCCN2CCOCC2)C(=O)c2ccccc2C1=O [Compound 11, 2-Methyl-3-((2-(4-morpholinyl)ethyl)amino)-[1,4]-naphthoquinone] | > 40 | > 40 |  |  |  | 
8 | CN(C)CCNC1=C(Cl)C(=O)c2ccccc2C1=O [Compound 12, 2-Chloro-3-((2-(dimethylamino)ethyl)amino)-[1,4]-naphthoquinone] | 1.57 | 2.87 | 1.83 |  |  | 
9 | O=C1C(Cl)=C(NCCN2CCCC2)C(=O)c2ccccc21 [Compound 13, 2-Chloro-3-((2-(1-pyrrolidinyl)ethyl)amino)-[1,4]-naphthoquinone] | 1.29 | 2.38 | 1.84 | ~8 |  | 
10 | O=C1C(Cl)=C(NCCN2CCCCCC2)C(=O)c2ccccc21 [Compound 15, 2-((2-(Azepan-1-yl)ethyl)amino)-3-chloro-[1,4]-naphthoquinone] | 1.29 | 2.38 | 1.84 | ~8 |  | 
11 | O=C1C(Cl)=C(NCCCl)C(=O)c2ccccc21 [Compound 16, 2-Chloro-3-((2-chloroethyl)amino)-[1,4]-naphthoquinone] |  | 12.1 | 2.14 |  | 5.65 | 
12 | O=C1C(Cl)=C(NCCN2CCN(C3=C(Cl)C(=O)c4ccccc4C3=O)CC2)C(=O)c2ccccc21 [Compound 18, 2-Chloro-3-(4-(2-((3-chloro-1,4-dioxo-1,4-dihydronaphthalen-2-yl)amino)ethyl)piperazin-1-yl)-[1,4]-naphthoquinone] | 2.91 | 3.4 | 1.17 | 3.5 |  | 
13 | O=C1C(Cl)=C(NCCc2c[nH]c3ccccc23)C(=O)c2ccccc21 [Compound 19, 2-((2-(1H-Indol-3-yl)ethyl)amino)-3-chloronaphthalene-1,4-dione] | 18.6 | 40.3 | 2.24 |  |  | 
14 | O=C1C(Cl)=C(NCCCN2CCOCC2)C(=O)c2ccccc21 [Compound 20, 2-Chloro-3-((3-morpholinopropyl)amino)naphthalene-1,4-dione] | 6.41 | 21.9 | 3.42 |  |  | 
15 | CN(C)CCCNC1=C(Cl)C(=O)c2ccccc2C1=O [Compound 22, 2-Chloro-3-((3-(dimethylamino)propyl)amino)naphthalene-1,4-dione] | 2.36 | 5.27 | 2.23 |  |  | 
16 | CCCCNC1=C(Cl)C(=O)c2ccccc2C1=O [Compound 23, 2-(Butylamino)-3-chloro-[1,4]-naphthoquinone] | 32 | > 40 | >1.25 |  |  | 
17 | C#CCNC1=C(Cl)C(=O)c2ccccc2C1=O [Compound 24, 2-Chloro-3-(prop-2-yn-1-ylamino)naphthalene-1,4-dione] | 21.9 | 22.4 | 1.02 |  |  | 
18 | CCOC(=O)CNC1=C(Cl)C(=O)c2ccccc2C1=O [Compound 25, Ethyl (3-chloro-1,4-dioxo-1,4-dihydronaphthalen-2-yl)glycinate] | 20 | 20.1 | 1.00 |  |  | 

Row | SMILES | IC50 [1, 3] [µM] | IC50 [2] [µM] | Selectivity ratio [1] | times more potent than BH10 [1] [times] | IC50 ([1]; Homo sapiens, HEC-1-A, read-out: HEC1A IC50) [µM] | IC50 [1, 4] [µM]
19 | COC(=O)[C@H](Cc1c[nH]c2ccccc12)NC1=C(Cl)C(=O)c2ccccc2C1=O [Compound 26, Methyl (3-chloro-1,4-dioxo-1,4-dihydronaphthalen-2-yl)-L-tryptophanate] | > 40 | > 40 |  |  |  | 
20 | COC(=O)[C@H](Cc1ccccc1)NC1=C(Cl)C(=O)c2ccccc2C1=O [Compound 27, Methyl (3-chloro-1,4-dioxo-1,4-dihydronaphthalen-2-yl)-L-phenylalaninate] | > 40 | > 40 |  |  |  | 
21 | O=C1C(Cl)=C(NCCN2CCNCC2)C(=O)c2ccccc21 [Compound 29, 2-Chloro-3-((2-(1-piperazinyl)ethyl)amino)-[1,4]-naphthoquinone salt] | 4.68 | 11.5 | 2.45 | 2.2 |  | 
22 | COC(=O)[C@H](CCCCN)NC1=C(Cl)C(=O)c2ccccc2C1=O [Compound 30, Methyl (3-chloro-1,4-dioxo-1,4-dihydronaphthalen-2-yl)-L-lysinate] | 38 | > 40 |  |  |  | 
23 | O=C1C(Cl)=C(NCc2cn(-c3ccccc3)nn2)C(=O)c2ccccc21 [Compound 31, 2-Chloro-3-(((1-phenyl-1H-1,2,3-triazol-4-yl)methyl)amino)naphthalene-1,4-dione] | 19.5 | 34 | 1.74 |  |  | 
24 | O=C(O)c1ccc(-n2cc(CNC3=C(Cl)C(=O)c4ccccc4C3=O)nn2)cc1 [Compound 32, 4-(4-(((3-Chloro-1,4-dioxo-1,4-dihydronaphthalen-2-yl)amino)methyl)-1H-1,2,3-triazol-1-yl)benzoic acid] | > 40 | > 40 |  |  |  | 
25 | CCOC(=O)c1ccc(-n2cc(CNC3=C(Cl)C(=O)c4ccccc4C3=O)nn2)cc1 [Compound 33, Ethyl 4-(4-(((3-chloro-1,4-dioxo-1,4-dihydronaphthalen-2-yl)amino)methyl)-1H-1,2,3-triazol-1-yl)benzoate] | 11.1 | 21.3 | 1.92 |  |  | 
26 | CC(=O)NC1=C(NCCCN2CCCCC2)C(=O)c2ccccc2C1=O [Compound 39, N-(1,4-Dioxo-3-((3-(piperidin-1-yl)propyl)amino)-1,4-dihydronaphthalen-2-yl)acetamide] | 26 | > 40 |  |  |  | 26
27 | CCC(=O)NC1=C(NCCCN2CCCCC2)C(=O)c2ccccc2C1=O [Compound 40, N-(1,4-Dioxo-3-((3-(piperidin-1-yl)propyl)amino)-1,4-dihydronaphthalen-2-yl)propionamide] | 14 | 38.2 | 2.70 |  |  | 14.1
28 | CCCC(=O)NC1=C(NCCCN2CCCCC2)C(=O)c2ccccc2C1=O [Compound 41, N-(1,4-Dioxo-3-((3-(piperidin-1-yl)propyl)amino)-1,4-dihydronaphthalen-2-yl)butyramide] | 15 | > 40 |  |  |  | 
29 | CCCCC(=O)NC1=C(NCCCN2CCCCC2)C(=O)c2ccccc2C1=O [Compound 42, N-(1,4-Dioxo-3-((3-(piperidin-1-yl)propyl)amino)-1,4-dihydronaphthalen-2-yl)pentanamide] | 15 | > 40 |  |  |  | 
30 | CC(=O)NC1=C(NCCN2CCOCC2)C(=O)c2ccccc2C1=O [Compound 43, N-(3-((2-Morpholinoethyl)amino)-1,4-dioxo-1,4-dihydronaphthalen-2-yl)acetamide] | > 40 | > 40 |  |  |  | 
31 | CCc1nc2c(n1CCCN1CCCCC1)C(=O)c1ccccc1C2=O [Compound 45, 2-Ethyl-1-(3-(piperidin-1-yl)propyl)-1H-naphtho[2,3-d]imidazole-4,9-dione] | 12 | 35 | 2.92 |  |  | 
32 | CCCc1nc2c(n1CCCN1CCCCC1)C(=O)c1ccccc1C2=O [Compound 46, 1-(3-(Piperidin-1-yl)propyl)-2-propyl-1H-naphtho[2,3-d]imidazole-4,9-dione] | 19 | > 40 |  |  |  | 
33 | CCCCc1nc2c(n1CCCN1CCCCC1)C(=O)c1ccccc1C2=O [Compound 47, 2-Butyl-1-(3-(piperidin-1-yl)propyl)-1H-naphtho[2,3-d]imidazole-4,9-dione] | 14 | 24 | 1.80 |  |  | 
34 | Cc1nc2c(n1CCN1CCOCC1)C(=O)c1ccccc1C2=O [Compound 48, 2-Methyl-1-(2-morpholinoethyl)-1H-naphtho[2,3-d]imidazole-4,9-dione] | > 40 | > 40 |  |  |  | 
35 | O=C(Cc1ccccc1)NC1=C(NCCCN2CCCCC2)C(=O)c2ccccc2C1=O [Compound 50, N-(1,4-Dioxo-3-((3-(piperidin-1-yl)propyl)amino)-1,4-dihydronaphthalen-2-yl)-2-phenylacetamide] | 8.8 | 39 | 4.4 and 4.43 |  |  | 
